According to ChEMBL document CHEMBL4138258 (ACS Med Chem Lett, 2017):
In brackets after ≈: the same amount, converted by molar mass. Activity calls are given as the source filed them.

Tests used:
[1] = system: Rattus norvegicus; experiment: Analgesic activity in Sprague-Dawley rat MIA-induced osteoarthritic pain model assessed as increase in paw withdrawal threshold at 3 mg/kg, ip by von Frey filaments assay; assay type: functional, organism-based
Summary of the method: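 Rat MIA osteoarthritis pain model, with analgesia read as von Frey paw withdrawal threshold. In blocking runs, 3 mg/kg IP agonist was combined with the CB2 antagonist AR401733 (10 mg/kg PO) or the CB1 antagonist rimonabant (10 mg/kg PO).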

[2] = system: Rattus norvegicus; experiment: Toxicity in Sprague-Dawley rat MIA-induced osteoarthritic pain model assessed as induction of tachyphylaxis at 10 mg/kg, ip administered twice daily for 5 days measured 1 hr post dose at 1 day interval for 5 days during compound dosing; assay type: organism-based; conditions: in vivo
Summary of the method: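 MIA-treated rats were dosed IP twice daily for 5 days. Reversal of hypersensitivity was measured by von Frey paw withdrawal threshold 1 h after the morning dose on days 1, 3 and 5. Morphine was given on the same regimen for comparison.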

[3] = target: Cannabinoid receptor 2 (Homo sapiens, UniProt P34972); experiment: Agonist activity at recombinant human CB2 receptor expressed in HEK293 cells assessed as increase in beta arrestin recruitment measured after 2 to 3 hrs by PathHunter assay relative to CP55940; assay type: functional, cell-based
[4] = target: T1, Cannabinoid receptor 2 (Rattus norvegicus, UniProt Q9QZN9); experiment: Agonist activity at recombinant rat CB2 receptor expressed in HEK293 cells assessed as increase in beta arrestin recruitment measured after 2 to 3 hrs by PathHunter assay; assay type: functional, cell-based
T1 sequence (Q9QZN9 whole entry): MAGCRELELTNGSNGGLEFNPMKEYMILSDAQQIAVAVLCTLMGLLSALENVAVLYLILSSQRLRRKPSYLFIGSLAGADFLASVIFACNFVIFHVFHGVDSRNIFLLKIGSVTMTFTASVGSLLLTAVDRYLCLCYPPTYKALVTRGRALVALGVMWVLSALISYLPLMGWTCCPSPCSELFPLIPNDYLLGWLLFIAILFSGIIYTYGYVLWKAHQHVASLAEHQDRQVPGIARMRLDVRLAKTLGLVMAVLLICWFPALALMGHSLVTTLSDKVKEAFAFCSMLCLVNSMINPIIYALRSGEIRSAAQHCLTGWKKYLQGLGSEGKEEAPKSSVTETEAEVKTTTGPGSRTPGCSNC

[5] = target: T2, Cannabinoid receptor 2 (Rattus norvegicus) (UniProt Q9QZN9); experiment: Agonist activity at recombinant rat CB2 receptor expressed in HEK293 cells assessed as increase in beta arrestin recruitment measured after 2 to 3 hrs by PathHunter assay relative to CP55940; assay type: functional, cell-based
T2 sequence (whole entry): T1 sequence (Q9QZN9 whole entry)
Summary of the method: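 Beta-arrestin recruitment EC50 is the mean of three or more independent experiments (logSD < 0.4). Intrinsic activity (Emax) is expressed relative to CP-55,940 set at 100.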

[6] = target: Cannabinoid receptor 1 (Rattus norvegicus, UniProt P20272); experiment: Agonist activity at recombinant rat CB1 receptor expressed in HEK293 cells assessed as increase in beta arrestin recruitment measured after 2 to 3 hrs by PathHunter assay; assay type: functional, cell-based
[7] = target: T2, Cannabinoid receptor 2 (Rattus norvegicus); experiment: Induction of recombinant HA-tagged rat CB2 receptor internalization expressed in CHOK1 cells at 10 uM measured after 1 hr by time-resolved flow cytometry relative to CP55940; assay type: functional, cell-based
[8] = Half life in human liver microsomes; assay type: ADME, microsome
[9] = Half life in rat liver microsomes; assay type: ADME, microsome
[10] = Half life in mouse liver microsomes; assay type: ADME, microsome
[11] = Ratio of drug level in brain to plasma in Sprague-Dawley rat at 3 mg/kg, po measured after 2 hrs; assay type: ADME, organism-based; conditions: brain and plasma, read-out: BPR
[12] = Protein binding in mouse plasma assessed as unbound fraction; assay type: ADME, cell-free
[13] = Protein binding in rat plasma assessed as unbound fraction; assay type: ADME, cell-free
[14] = Protein binding in dog plasma assessed as unbound fraction; assay type: ADME, cell-free, Canis lupus familiaris
[15] = Protein binding in monkey plasma assessed as unbound fraction; assay type: ADME, cell-free, Macaca mulatta; conditions: rhesus monkey
[16] = Protein binding in human plasma assessed as unbound fraction; assay type: ADME, cell-free
[17] = system: Rattus norvegicus; experiment: Analgesic activity in po dosed Sprague-Dawley rat MIA-induced osteoarthritic pain model assessed as increase in paw withdrawal threshold after 1 hr by von Frey filaments assay; assay type: functional
Summary of the method: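 Von Frey paw withdrawal thresholds were read 1 h post-dose to assess late-phase hypersensitivity. ED50 was derived from the dose-response.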

[18] = system: Rattus norvegicus; experiment: Inhibition of paw withdrawal threshold in Sprague-Dawley rat MIA-induced osteoarthritic pain model at 10 mg/kg, po measured up to 4 hrs; assay type: organism-based; conditions: in vivo
[19] = system: Rattus norvegicus; experiment: Analgesic activity in Sprague-Dawley rat MIA-induced osteoarthritic pain model assessed as increase in paw withdrawal threshold at 3 mg/kg, po after 1 hr in presence of CB2 inverse agonist AR401733 by von Frey filaments assay; assay type: functional, organism-based
[20] = system: Rattus norvegicus; experiment: Analgesic activity in Sprague-Dawley rat MIA-induced osteoarthritic pain model assessed as increase in paw withdrawal threshold at 3 mg/kg, po after 1 hr in presence of CB2 antagonist […] by von Frey filaments assay; assay type: functional, organism-based
[21] = system: Rattus norvegicus; experiment: Analgesic activity in Sprague-Dawley rat MIA-induced osteoarthritic pain model assessed as increase in paw withdrawal threshold at 3 mg/kg, po after 1 hr in presence of CB2 antagonist SR144528 by von Frey filaments assay; assay type: functional, organism-based
[22] = system: Rattus norvegicus; experiment: Analgesic activity in Sprague-Dawley rat MIA-induced osteoarthritic pain model assessed as increase in paw withdrawal threshold at 3 mg/kg, po after 1 hr in presence of CB1 antagonist rimonabant by von Frey filaments assay; assay type: functional, organism-based
[23] = system: Rattus norvegicus; experiment: Analgesic activity in Sprague-Dawley rat MIA-induced osteoarthritic pain model assessed as increase in paw withdrawal threshold at 3 mg/kg, ip administered twice daily for 5 days measured 1 hr post dose at 1 day interval for 5 days during compound dosing; assay type: functional, organism-based
Summary of the method: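 Rats with MIA-induced late-phase hypersensitivity were dosed IP twice daily for 5 days. Von Frey paw withdrawal thresholds were measured 1 h after the morning dose on days 1, 3 and 5.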

[24] = Aqueous solubility of the compound at pH 2 to 7 using solid samples; assay type: physicochemical; conditions: aqueous solution
[25] = target: T3, Cytochrome P450 1A2 (Homo sapiens, UniProt P05177); experiment: Inhibition of CYP1A2 (unknown origin); assay type: ADME
T3 sequence (P05177 whole entry): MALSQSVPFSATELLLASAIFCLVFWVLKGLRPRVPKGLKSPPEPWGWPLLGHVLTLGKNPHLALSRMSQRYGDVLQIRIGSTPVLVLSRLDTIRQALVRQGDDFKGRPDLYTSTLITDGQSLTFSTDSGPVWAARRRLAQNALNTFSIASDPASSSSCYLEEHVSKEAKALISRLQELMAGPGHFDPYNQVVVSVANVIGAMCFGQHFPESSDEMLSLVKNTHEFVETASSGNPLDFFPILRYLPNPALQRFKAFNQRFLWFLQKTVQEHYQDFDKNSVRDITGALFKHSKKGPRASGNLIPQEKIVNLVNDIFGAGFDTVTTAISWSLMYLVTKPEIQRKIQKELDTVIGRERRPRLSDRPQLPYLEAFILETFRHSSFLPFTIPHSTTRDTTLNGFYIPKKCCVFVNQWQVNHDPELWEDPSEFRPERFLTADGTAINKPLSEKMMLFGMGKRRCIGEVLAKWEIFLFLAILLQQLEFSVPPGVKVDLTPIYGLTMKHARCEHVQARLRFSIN

[26] = target: Cytochrome P450 2C9 (Homo sapiens, UniProt P11712); experiment: Inhibition of CYP2C9 (unknown origin); assay type: ADME
[27] = target: Cytochrome P450 2C19 (Homo sapiens, UniProt P33261); experiment: Inhibition of CYP2C19 (unknown origin); assay type: ADME
[28] = target: Cytochrome P450 2D6 (Homo sapiens, UniProt P10635); experiment: Inhibition of CYP2D6 (unknown origin); assay type: ADME
[29] = target: Cytochrome P450 3A4 (Homo sapiens, UniProt P08684); experiment: Inhibition of CYP3A4 (unknown origin); assay type: ADME
[30] = target: T4, Voltage-gated inwardly rectifying potassium channel KCNH2 (Homo sapiens, UniProt Q12809); experiment: Inhibition of [3H]-astemizole binding to human ERG
[31] = target: T4, Voltage-gated inwardly rectifying potassium channel KCNH2; experiment: Inhibition of human ERG by patch-clamp method
[32] = system: HepG2; experiment: Cytotoxicity against human HepG2 cells up to 1000 uM; assay type: cell-based
Summary of the method: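 Essential Cell Function panel in live HepG2 cells, measuring several cellular parameters.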

[33] = system: Salmonella typhimurium; experiment: Mutagenicity in Salmonella typhimurium in presence of liver S9 fraction by Ames test; assay type: toxicity, organism-based; conditions: salmonella enterica subsp. enterica serovar typhimurium
[34] = system: Salmonella typhimurium; experiment: Mutagenicity in Salmonella typhimurium in absence of liver S9 fraction by Ames test; assay type: toxicity, organism-based; conditions: salmonella enterica subsp. enterica serovar typhimurium
[35] = system: Rattus norvegicus; experiment: Toxicity in Sprague-Dawley rat assessed as change in core body temperature up to 100 mg/kg, po measured after 60 mins by rectal probe method; assay type: organism-based; conditions: in vivo, 1 h
[36] = system: Rattus norvegicus; experiment: Acute toxicity in Sprague-Dawley rat assessed as lethargy at 300 mg/kg, po administered for 14 days measured on day 1 during compound dosing; assay type: organism-based; conditions: in vivo, 336 h
Summary of the method: (§1)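 Male and female Sprague-Dawley rats in a 14-day dose-range-finding toxicity study with oral dose groups of 0, 30, 100 and 300 mg/kg. Animals were watched for clinical signs such as lethargy over the dosing period.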

[37] = system: Rattus norvegicus; experiment: Acute toxicity in Sprague-Dawley rat assessed as lethargy at 300 mg/kg, po administered for 14 days measured on day 2 to 14 during compound dosing; assay type: organism-based; conditions: in vivo, 336 h; summary of the method: as §1
[38] = system: Rattus norvegicus; experiment: Acute toxicity in Sprague-Dawley rat assessed as hematological changes at 30 to 300 mg/kg, po administered for 14 days measured during compound dosing; assay type: organism-based; conditions: in vivo, 336 h
[39] = system: Rattus norvegicus; experiment: Acute toxicity in Sprague-Dawley rat assessed as histopathological abnormalities at 30 to 300 mg/kg, po administered for 14 days measured during compound dosing; assay type: organism-based; conditions: in vivo, 336 h
[40] = Stability of the compound; assay type: physicochemical

T4 sequence (Q12809 whole entry): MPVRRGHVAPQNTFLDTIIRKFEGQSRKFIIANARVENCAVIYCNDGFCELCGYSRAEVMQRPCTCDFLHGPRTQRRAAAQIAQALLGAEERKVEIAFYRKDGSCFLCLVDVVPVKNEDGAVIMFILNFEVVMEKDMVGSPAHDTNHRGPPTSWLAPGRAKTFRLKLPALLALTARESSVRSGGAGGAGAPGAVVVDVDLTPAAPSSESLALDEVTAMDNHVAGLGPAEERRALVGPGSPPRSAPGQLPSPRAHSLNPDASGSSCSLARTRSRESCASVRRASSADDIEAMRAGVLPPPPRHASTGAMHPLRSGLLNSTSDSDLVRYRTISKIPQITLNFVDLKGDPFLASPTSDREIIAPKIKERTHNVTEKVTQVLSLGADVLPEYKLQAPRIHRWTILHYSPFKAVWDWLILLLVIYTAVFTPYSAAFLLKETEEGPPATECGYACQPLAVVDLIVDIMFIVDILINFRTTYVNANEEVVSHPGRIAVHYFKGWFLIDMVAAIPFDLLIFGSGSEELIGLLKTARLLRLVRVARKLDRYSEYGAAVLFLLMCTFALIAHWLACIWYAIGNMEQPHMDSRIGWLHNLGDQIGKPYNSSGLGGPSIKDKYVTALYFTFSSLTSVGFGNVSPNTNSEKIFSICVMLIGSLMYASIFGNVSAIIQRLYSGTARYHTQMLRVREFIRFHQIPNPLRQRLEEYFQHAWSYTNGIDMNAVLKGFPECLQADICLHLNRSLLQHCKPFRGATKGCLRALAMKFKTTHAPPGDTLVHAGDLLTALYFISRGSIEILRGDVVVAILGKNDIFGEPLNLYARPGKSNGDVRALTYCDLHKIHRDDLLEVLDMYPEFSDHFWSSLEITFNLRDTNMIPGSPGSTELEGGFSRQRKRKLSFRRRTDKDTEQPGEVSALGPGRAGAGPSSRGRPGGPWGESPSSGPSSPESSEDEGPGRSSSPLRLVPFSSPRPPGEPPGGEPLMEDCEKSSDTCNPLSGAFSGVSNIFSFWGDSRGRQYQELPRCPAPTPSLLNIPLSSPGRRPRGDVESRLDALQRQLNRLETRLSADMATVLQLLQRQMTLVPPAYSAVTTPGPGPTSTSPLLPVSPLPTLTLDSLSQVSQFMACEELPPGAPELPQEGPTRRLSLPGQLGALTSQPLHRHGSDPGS
Cytochrome P450 2C9, sequence (P11712 whole entry): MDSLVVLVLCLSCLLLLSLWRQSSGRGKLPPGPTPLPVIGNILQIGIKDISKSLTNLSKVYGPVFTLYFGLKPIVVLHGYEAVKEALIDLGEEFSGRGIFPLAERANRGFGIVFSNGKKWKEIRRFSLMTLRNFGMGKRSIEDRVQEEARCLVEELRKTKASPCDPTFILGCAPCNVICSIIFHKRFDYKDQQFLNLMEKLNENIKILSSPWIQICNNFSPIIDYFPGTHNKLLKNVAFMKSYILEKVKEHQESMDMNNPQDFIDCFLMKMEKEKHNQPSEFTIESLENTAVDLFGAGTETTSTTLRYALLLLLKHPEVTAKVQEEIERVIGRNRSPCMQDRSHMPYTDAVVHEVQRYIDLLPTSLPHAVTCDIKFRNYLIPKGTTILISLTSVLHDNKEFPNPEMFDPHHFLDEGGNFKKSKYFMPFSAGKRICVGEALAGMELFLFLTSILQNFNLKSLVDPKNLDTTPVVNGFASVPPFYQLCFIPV
Cannabinoid receptor 1, sequence (P20272 whole entry): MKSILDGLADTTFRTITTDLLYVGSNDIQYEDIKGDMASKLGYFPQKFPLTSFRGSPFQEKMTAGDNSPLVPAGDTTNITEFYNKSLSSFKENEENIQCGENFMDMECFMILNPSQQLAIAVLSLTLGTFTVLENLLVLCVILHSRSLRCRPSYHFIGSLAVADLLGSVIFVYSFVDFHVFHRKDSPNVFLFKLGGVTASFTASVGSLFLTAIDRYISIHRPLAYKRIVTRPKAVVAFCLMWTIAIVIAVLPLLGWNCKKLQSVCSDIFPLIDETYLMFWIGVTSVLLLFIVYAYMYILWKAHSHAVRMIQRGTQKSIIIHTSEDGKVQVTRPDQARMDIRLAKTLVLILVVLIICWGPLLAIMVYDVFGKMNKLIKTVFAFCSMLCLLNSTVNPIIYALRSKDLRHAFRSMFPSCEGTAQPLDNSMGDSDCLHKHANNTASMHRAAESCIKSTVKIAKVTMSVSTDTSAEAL
Cannabinoid receptor 2 (Homo sapiens, UniProt P34972), sequence (P34972 whole entry): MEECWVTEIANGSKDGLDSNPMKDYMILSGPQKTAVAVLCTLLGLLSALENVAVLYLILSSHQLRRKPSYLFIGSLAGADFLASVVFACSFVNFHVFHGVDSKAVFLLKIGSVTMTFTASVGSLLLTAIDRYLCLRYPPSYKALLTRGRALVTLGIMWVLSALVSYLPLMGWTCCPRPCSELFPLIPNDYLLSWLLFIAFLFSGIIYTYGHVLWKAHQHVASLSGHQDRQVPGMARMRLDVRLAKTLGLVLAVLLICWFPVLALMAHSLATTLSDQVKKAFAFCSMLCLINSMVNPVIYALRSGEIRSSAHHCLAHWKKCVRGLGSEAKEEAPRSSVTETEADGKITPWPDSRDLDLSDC
Cytochrome P450 3A4, sequence (P08684 whole entry): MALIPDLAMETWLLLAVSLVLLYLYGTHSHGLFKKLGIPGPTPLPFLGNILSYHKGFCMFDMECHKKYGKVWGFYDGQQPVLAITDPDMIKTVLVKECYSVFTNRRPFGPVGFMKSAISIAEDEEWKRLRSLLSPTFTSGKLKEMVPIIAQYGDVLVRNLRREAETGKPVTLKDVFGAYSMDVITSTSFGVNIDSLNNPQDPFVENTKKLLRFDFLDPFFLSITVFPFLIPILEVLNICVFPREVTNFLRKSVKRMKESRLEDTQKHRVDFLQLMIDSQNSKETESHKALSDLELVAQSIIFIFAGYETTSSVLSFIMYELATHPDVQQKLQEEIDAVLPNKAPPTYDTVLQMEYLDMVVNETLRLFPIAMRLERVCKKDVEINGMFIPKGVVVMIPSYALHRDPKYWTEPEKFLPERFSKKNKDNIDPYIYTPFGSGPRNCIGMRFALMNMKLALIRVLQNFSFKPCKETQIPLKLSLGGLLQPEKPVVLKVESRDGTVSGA
Cytochrome P450 2D6, sequence (P10635 whole entry): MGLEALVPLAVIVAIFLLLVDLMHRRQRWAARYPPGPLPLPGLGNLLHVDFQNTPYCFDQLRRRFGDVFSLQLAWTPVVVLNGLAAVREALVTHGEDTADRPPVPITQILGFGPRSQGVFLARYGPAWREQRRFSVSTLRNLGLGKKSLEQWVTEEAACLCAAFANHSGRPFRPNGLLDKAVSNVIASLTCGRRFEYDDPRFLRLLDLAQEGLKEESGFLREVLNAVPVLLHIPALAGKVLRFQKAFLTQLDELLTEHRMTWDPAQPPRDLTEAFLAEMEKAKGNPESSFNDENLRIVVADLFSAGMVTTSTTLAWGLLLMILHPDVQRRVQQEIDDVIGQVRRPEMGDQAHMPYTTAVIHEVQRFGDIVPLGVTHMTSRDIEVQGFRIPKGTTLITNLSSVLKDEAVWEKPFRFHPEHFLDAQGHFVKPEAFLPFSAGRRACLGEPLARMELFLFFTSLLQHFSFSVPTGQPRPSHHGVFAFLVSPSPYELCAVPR
Cytochrome P450 2C19, sequence (P33261 whole entry): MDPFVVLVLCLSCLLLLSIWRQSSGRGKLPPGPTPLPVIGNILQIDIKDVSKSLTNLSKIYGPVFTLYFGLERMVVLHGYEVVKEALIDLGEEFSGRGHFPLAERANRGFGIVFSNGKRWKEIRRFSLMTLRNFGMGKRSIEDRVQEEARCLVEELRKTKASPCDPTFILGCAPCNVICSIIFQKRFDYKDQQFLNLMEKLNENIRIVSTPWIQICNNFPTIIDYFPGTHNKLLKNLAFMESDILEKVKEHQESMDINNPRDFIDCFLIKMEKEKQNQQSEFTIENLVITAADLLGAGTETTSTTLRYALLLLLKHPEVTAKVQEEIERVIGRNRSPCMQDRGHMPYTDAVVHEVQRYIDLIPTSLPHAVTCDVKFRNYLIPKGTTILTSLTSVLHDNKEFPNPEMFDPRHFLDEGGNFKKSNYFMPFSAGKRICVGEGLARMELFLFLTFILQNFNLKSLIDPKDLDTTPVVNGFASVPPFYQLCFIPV

CN1CC[C@]23c4c5ccc(O)c4O[C@H]2[C@@H](O)C=C[C@H]3[C@H]1C5 [MORPHINE]
Activity [1]: Active | Activity [2]: Toxic

CC(C)(C)[C@@H](CO)NC(=O)c1nn(-c2c[n+]([O-])ccn2)c2c1C[C@@H]1C[C@H]21 [OLORINAB]
Emax [3]: 106% | EC50 [4]: 0.0076 µM | Emax [5]: 100% | EC50 [6]: 10 to 30 µM | Activity [7]: 106% | half-life [8]: > 1 h | half-life [9]: > 1 h | half-life [10]: > 1 h | Kp at 2 h [11]: 0.04 | fraction unbound [12]: 0.1 to 0.2 | fraction unbound [13]: 0.1 to 0.2 | fraction unbound [14]: 0.1 to 0.2 | fraction unbound [15]: 0.1 to 0.2 | fraction unbound [16]: 0.1 to 0.2 | ED50 [17]: 2.3 mg/kg | inhibition (INH) [18]: Non-Toxic | Activity [19]: inactive | Activity [20]: inactive | Activity [21]: inactive | Activity [22]: inactive | Activity [23]: Active | solubility thermodynamic [24]: 2000 µg/mL (≈ 5.6 mM) | IC50 [25]: > 50 µM | IC50 [26]: > 50 µM | IC50 [27]: > 50 µM | IC50 [28]: > 50 µM | IC50 [29]: > 50 µM | IC50 [30]: > 30 µM | IC50 [31]: > 30 µM | Activity [32]: Non-Toxic | Activity [33]: Non-Toxic | Activity [34]: Non-Toxic | Activity [35]: Non-Toxic | Activity [36]: Toxic | Activity [37]: Non-Toxic | Activity [38]: Non-Toxic | Activity [39]: Non-Toxic | Stability [40]: Stable
